Source: PubChem BioAssay
hIAP block: human IAP inhibition | P09923 | purified IAP, CDP-Star luminescence, 30 min | inhibition, % at 10 µM | 0.12% of 330,000 active;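 active means inhibition reaching a set limit with compound at 10 µM in the primary screen, cut at about 35% in these data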;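 further: plate controls were DMSO wells with enzyme for no effect and no-enzyme buffer wells for full effect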
Target sequence (P09923 whole entry, looked up): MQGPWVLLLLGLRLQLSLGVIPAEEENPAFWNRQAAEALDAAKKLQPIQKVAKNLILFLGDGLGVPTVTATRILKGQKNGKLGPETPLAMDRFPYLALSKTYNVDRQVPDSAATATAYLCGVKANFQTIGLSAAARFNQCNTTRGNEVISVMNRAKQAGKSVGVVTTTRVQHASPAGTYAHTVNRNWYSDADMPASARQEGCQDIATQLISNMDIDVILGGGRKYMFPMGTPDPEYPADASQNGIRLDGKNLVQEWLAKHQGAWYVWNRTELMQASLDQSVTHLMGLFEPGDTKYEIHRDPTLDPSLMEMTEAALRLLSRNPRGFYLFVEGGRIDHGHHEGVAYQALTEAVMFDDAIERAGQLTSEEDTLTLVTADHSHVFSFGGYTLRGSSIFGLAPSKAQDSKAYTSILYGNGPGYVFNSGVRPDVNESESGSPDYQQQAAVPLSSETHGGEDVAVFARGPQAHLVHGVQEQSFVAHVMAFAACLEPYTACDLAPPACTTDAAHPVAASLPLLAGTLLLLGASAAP
mIAP act: mouse IAP activation; activation factor at 10 µM; 0.24% of 330,000 active; AID 2805; muIAP, CDP-Star luminescence, 30 min; active compounds read high; 1 = vehicle-only enzyme signal, 0 = enzyme-free wells;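 active means activation factor of at least 2 at 20 µM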
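System: mouse IAP enzyme. Reagent: CDP-Star chemiluminescent phosphatase substrate. Benchmarks: DMSO wells, no-enzyme wells. Times: 30 min enzyme-substrate-compound incubation at room temperature. Detection: luminescence from enzymatic CDP-Star hydrolysis. Doses: test compounds delivered from DMSO solution.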
mIAP block: blocks mouse intestinal alkaline phosphatase; purified mouse IAP, CDP-Star luminescence, 30 min; inhibition, % at 10 µM; 0.2% of 330,000 active;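 active means inhibition of at least 40% at 10 µM in the primary screen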;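 further: plate controls were DMSO with enzyme for no effect and no enzyme wells for full effect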
bIAP activator: increases bovine intestinal alkaline phosphatase activity; purified bovine IAP, CDP-star luminescence, 30 min; active compounds read high; fold of DMSO-control signal, blank-subtracted; 0.17% of 200,000 active; AID 1016; activation factor at 20 µM;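 active means activation factor of 2 or more at 20 µM, a signal rise over negative controls twice the positive control's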
hIAP activ: increases human intestinal alkaline phosphatase activity; P09923; purified human IAP, CDP-Star luminescence, 30 min; active compounds read high; 1 = vehicle-only enzyme, 0 = enzyme-free background; activation factor at 10 µM; 0.16% of 330,000 active; AID 2524;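 active means activation factor of the enzyme at least 2-fold when tested at 20 µM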
bIAP inhibitor: intestinal alkaline phosphatase (bovine) inhibition; AID 1019; purified bovine IAP, CDP-star luminescence, 30 min; inhibition, % at 20 µM; 190,000 tested, under 10 active;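 active means over 50% inhibition of intestinal alkaline phosphatase at 20 µM in the single-dose screen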
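System: Purified bovine intestinal alkaline phosphatase (IAP) enzyme | Input: IAP diluted 1/65,000,000 in the well | Also added: CDP-star chemiluminescent phosphatase substrate, 30 µM final | Dosing: 20 µM single dose | Times: Enzyme reaction for 30 min at room temperature | Detection: Luminescence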
mIAP inh conf: mouse IAP inhibition confirmation | 4.7% of 11,000 active | purified mouse IAP, CDP-Star luminescence, 30 min | shares compounds with mIAP block | inhibition, % at 10 µM;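 active means inhibition of at least 40% at 10 µM in either of the two replicates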;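 further: plate controls were DMSO wells with enzyme for no effect and buffer wells lacking enzyme for full effect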
Starred values were filed as active, the others as inactive. Shown are actives, neighbours in structure and some others; about 0.72% of the full set was active somewhere.

Results for O=C(Nc1ccc(Cl)c(Cl)c1)Nc1ccc(Br)cc1F ?
hIAP block: 5; mIAP act: 3.5*; mIAP block: -253; bIAP activator: 1.1; hIAP activ: 0.95; bIAP inhibitor: -10; mIAP inh conf: -124

Results for COc1ccc2[nH]c3c(c2c1)CCN1C(=O)C(CC(=O)NC/C=C(\C)CCC=C(C)C)C[C@H](C(=O)N(C(C)C)C(C)C)[C@@]31C (stereo partly specified) ?
mIAP act: 2.2*; mIAP block: -116; mIAP inh conf: -100

Results for Cn1cncc1C#Cc1c(C=O)[nH]c2ccccc12 ?
hIAP block: -10; mIAP act: 0.83; mIAP block: 17; hIAP activ: 1.1

What do the screens show for `O=C(N/N=C\c1ccc(O)c([N+](=O)[O-])c1)C1COc2ccccc2O1` (stereo unspecified)?
hIAP block: -10; mIAP act: 0.96; mIAP block: 4; hIAP activ: 1.1

What do the screens show for `C/C(=N\Nc1cccc2cccnc12)c1ccccc1O`?
hIAP block: 4; mIAP act: 0.92; mIAP block: 8; bIAP activator: 1; hIAP activ: 0.96; bIAP inhibitor: 2

What do the screens show for `C/C=N/NC(=O)c1cc(Br)ccc1O`?
hIAP block: -23; mIAP act: 1; mIAP block: 0; bIAP activator: 1.2; hIAP activ: 1.2; bIAP inhibitor: -18

How did OC1CCC(NC(=S)Nc2ccc(SC(F)F)cc2)CC1 (stereo unspecified) do in these assays?
hIAP block: -7; mIAP act: 1.1; mIAP block: -10; bIAP activator: 0.9; hIAP activ: 1.1; bIAP inhibitor: 13

What do the screens show for `Cc1ccc(C)c(OCCC(=O)OCC(=O)NCc2ccc(F)cc2)c1`?
hIAP block: 0; mIAP act: 1; mIAP block: -4; hIAP activ: 1

Results for N#C/C(=C\c1ccc(O)c(O)c1)C(=O)Nc1cccc2ncccc12 ?
hIAP block: 32; mIAP act: 0.34; mIAP block: 66*; hIAP activ: 0.68; mIAP inh conf: 76*

What do the screens show for `COc1ccc(S(=O)(=O)N(C)C[C@H]2Oc3ccc(NC(=O)Nc4ccc(C(F)(F)F)cc4)cc3C(=O)N([C@H](C)CO)C[C@@H]2C)cc1`?
hIAP block: -14; mIAP act: 1.4; mIAP block: -39; hIAP activ: 1.1

How did O=C(Nc1ccnn1C1CCN(Cc2ccccc2)CC1)C1CCCC1 do in these assays?
hIAP block: -18; mIAP act: 1.1; mIAP block: -12; hIAP activ: 1.2

What do the screens show for `C[C@@H]1CN([C@H](C)CO)C(=O)c2cc(NC(=O)Nc3cccc4ccccc34)ccc2O[C@H]1CN(C)Cc1ccc(C(F)(F)F)cc1`?
hIAP block: -10; mIAP act: 3.3*; mIAP block: -231; hIAP activ: 1.1; mIAP inh conf: -120

What do the screens show for `Cc1cc(C)n2nnnc2n1`?
hIAP block: 12; mIAP act: 0.98; mIAP block: 2; hIAP activ: 0.88

How did CSc1cccc(NC(=O)Nc2ccc(Cl)cc2)c1 do in these assays?
hIAP block: 6; mIAP act: 2.5*; mIAP block: -148; bIAP activator: 0.9; hIAP activ: 0.94; bIAP inhibitor: 6; mIAP inh conf: -106

How did COc1ccc(CCNC(=O)c2ccc(CNc3c(N4CCOCC4)c(=O)c3=O)cc2)cc1OC do in these assays?
hIAP block: 7; mIAP act: 0.96; mIAP block: 4; bIAP activator: 1; hIAP activ: 0.93; bIAP inhibitor: 1

How did O=C1CC(=O)N(Cc2ccco2)C(=O)N1 do in these assays?
hIAP block: -5; mIAP act: 0.52; mIAP block: 48*; bIAP activator: 1.3; hIAP activ: 1.1; bIAP inhibitor: -26; mIAP inh conf: 53*

How did CC(C)(C)OC(=O)N1CCC(Cc2cc(-c3cccnc3)no2)(C(=O)O)CC1 do in these assays?
hIAP block: -2; mIAP act: 0.95; mIAP block: 5; hIAP activ: 1

How did Cc1cc(O)c(Sc2ncn[nH]2)cc1NS(=O)(=O)c1ccc(Cl)cc1 do in these assays?
hIAP block: -10; mIAP act: 0.53; mIAP block: 47*; hIAP activ: 1.1; mIAP inh conf: 44*

How did Cc1cc(C)cc(NC(=O)Nc2ccc3c(c2)N(C)C(=O)CS3)c1 do in these assays?
hIAP block: -42; mIAP act: 4*; mIAP block: -298; bIAP activator: 1; hIAP activ: 1.4; bIAP inhibitor: 0; mIAP inh conf: -154

Results for Cc1ccccc1C(=O)N1CCC(C(=O)Nc2cccc(F)c2)CC1 ?
hIAP block: -16; mIAP act: 1.1; mIAP block: -9; bIAP activator: 1.1; hIAP activ: 1.2; bIAP inhibitor: -12

What do the screens show for `C#CCOCCOCCOCCNc1nc(N2CCN(C(=O)CCCCCCCCCCNC(=O)[C@H]([C@@H](C)CC)n3cc(CCCCCN)nn3)CC2)nc(N2CCN(C(=O)CCCCCCCCCCNC(=O)[C@H](CCCCN)n3cc(CCCC(=O)O)nn3)CC2)n1`?
hIAP block: -8; mIAP act: 2.4*; mIAP block: -142; hIAP activ: 1.1; mIAP inh conf: -222

What do the screens show for `CCc1ccc(NC(=O)NCC2CCN(Cc3cccc(Cl)c3)CC2)cc1`?
hIAP block: -54; mIAP act: 3.1*; mIAP block: -209; hIAP activ: 1.5; mIAP inh conf: -120

How did CC(=O)Nc1ccc(C(=O)NC2CCSc3ccccc32)cc1 (stereo unspecified) do in these assays?
hIAP block: 8; mIAP act: 1; mIAP block: 0; hIAP activ: 0.92

How did COc1cc(CN2CCNC(=O)C2CC(=O)NC2CCC2)cc(OC)c1 (stereo unspecified) do in these assays?
hIAP block: 29; mIAP act: 0.99; mIAP block: 1; hIAP activ: 0.71

What do the screens show for `CC1=C(C(=O)Nc2ccccc2)C(c2ccc(C)o2)n2c(s/c(=C\c3ccco3)c2=O)=N1` (stereo unspecified)?
hIAP block: -18; mIAP act: 0.56; mIAP block: 44*; bIAP activator: 0.8; hIAP activ: 1.2; bIAP inhibitor: 20; mIAP inh conf: 65*

How did Cc1ccc(NC(=O)NC2CCCCCCC2)cc1C do in these assays?
hIAP block: -46; mIAP act: 3.3*; mIAP block: -233; hIAP activ: 1.5; mIAP inh conf: -156

Results for CCCCCCC(=O)N=Nc1c(O)[nH]c2ccc([N+](=O)[O-])cc12 ?
hIAP block: -16; mIAP act: 0.83; mIAP block: 17; bIAP activator: 1.2; hIAP activ: 1.2; bIAP inhibitor: -17
